This is an account of results in ChEMBL document CHEMBL3593158, “Dirchromones: Cytotoxic Organic Sulfur Compounds Isolated from Dirca palustris” (J Nat Prod, 2015).

Test [1] can be described thus: Cytotoxicity against human DLD1 cells assessed as inhibition of cell growth incubated for 48 hrs by Hoechst assay. It is filed as functional, cell-based. Conditions: DLD-1, 48 h. The method, boiled down:
(§1)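 Cells from ATCC, grown in MEM with Earle's salts, 10% fetal calf serum, vitamins, sodium pyruvate, nonessential amino acids and penicillin/streptomycin at 37 °C in humidified 5% CO2. 5 × 10^3 exponentially growing cells per well adhered for 16 h, then were exposed 48 h to increasing concentrations in medium (final DMSO 0.5% v/v). Hoechst staining read-out; IC50 is the concentration inhibiting growth by 50%.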

Another test relates to Staphylococcus aureus. In words: Antibacterial activity against Staphylococcus aureus ATCC 25923 incubated for 24 hrs by microdilution method. The test is classed as functional. The method, boiled down:
(§2)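 Modified microdilution in nutrient broth with exponentially growing bacteria per well: E. coli at 5 × 10^3, S. aureus at 3.5 × 10^4. Increasing compound concentrations were dissolved in DMSO and diluted in broth (final DMSO 0.1% v/v). Plates incubated 24 h at 37 °C.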
(Broth dilution looks for growth in wells or tubes with falling amounts of substance.)

The test system of a further test is Candida albicans. In words: Antifungal activity against Candida albicans incubated for 24 hrs by microdilution method. It is filed as functional, organism-based. The method, boiled down: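 Yeast tested by modified microdilution at 2 × 10^3 C. albicans per well in Sabouraud dextrose. Compounds were dissolved in DMSO, diluted in Sabouraud dextrose and added at increasing concentrations (final DMSO 0.1% v/v). Plates incubated 24 h at 37 °C.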

Test [2] can be described thus: Cytotoxicity against human WS1 cells assessed as inhibition of cell growth incubated for 48 hrs by Hoechst assay. The test is classed as cell-based. The note with it: WS1, 48 h. The method, boiled down: as §1
The subject of test [3] is A549. In words: Cytotoxicity against human A549 cells assessed as inhibition of cell growth incubated for 48 hrs by Hoechst assay. It is filed as functional, cell-based. Conditions: A549, 48 h. Put shortly: as §1
Another test has as its system Escherichia coli. In words: Antibacterial activity against Escherichia coli ATCC 25922 incubated for 24 hrs by microdilution method. It is filed as functional, organism-based. The method, boiled down:
as §2

Another test concerns DLD-1. In words: Selectivity index, ratio of IC50 for human WS1 cells to IC50 for human DLD1 cells. It is filed as functional.
For test [4], the system named is A549. In words: Selectivity index, ratio of IC50 for human A549 cells to IC50 for human DLD1 cells. The test is classed as functional.

pIC50: −log10 of the molar value. ≈ marks a conversion by molar mass, not a printed value. Calls of active or inactive are those of the source. No cut-off for these calls is given here.

The pIC50 is the IC50 on a negative log10 scale, so that one unit is a factor of ten. Usually MIC90 stands for an inhibitory concentration at the 90% level, which refers to growth in some studies and to a panel of isolates in others. Low values mean higher susceptibility, high ones lower susceptibility. Regarding `COc1cc2oc(/C=C/[S+](C)[O-])cc(=O)c2cc1O` (stereo not drawn), the negative logarithm of the IC50 (pIC50) (in test [1]; in test [2]; with A549 [3]) was below 5.00 in each case. In addition, in the test on Staphylococcus aureus (ATCC 25923, 24 h), the MIC90 is 14 µg/mL (≈ 49.9 µM). Moreover, the result with Candida albicans and in the test on Escherichia coli was inactive.

Turning to `C[S+]([O-])/C=C/c1cc(=O)c2cc(O)ccc2o1` (stereo not drawn), the pIC50 (in test [1]; in test [2]; with A549 [3]) was below 5.00 in each case. Besides, the MIC90 with Staphylococcus aureus (ATCC 25923, 24 h) turned out to be 7.8 µg/mL (≈ 31.2 µM). Also, the result in the test on Candida albicans and with Escherichia coli was inactive.

In the case of `C[S+]([O-])/C=C/c1cc(=O)c2ccccc2o1` (stereo not drawn), the negative logarithm of the IC50 (pIC50) in test [1] is 6.00; in test [2] it was 5.05; in the test with A549 [3], 5.00. The MIC90 with Staphylococcus aureus (ATCC 25923, 24 h) was 3.7 µg/mL (≈ 15.8 µM). Besides, the result in the test with Candida albicans and in the test on Escherichia coli was inactive. Also, the Ratio IC50 with DLD-1 was 9; in the test with A549 [4], 10.

GENTAMICIN: the MIC90 against Staphylococcus aureus worked out at 0.04 µg/mL.

Consider `COc1ccc2c(=O)cc(/C=C/[S+](C)[O-])oc2c1OC` (stereo not drawn), for which the negative logarithm of the IC50 (pIC50) in test [1] is 5.48; in test [2], below 5.00; in the test on A549 [3], below 5.00. This molecule also came in with an MIC90 against Staphylococcus aureus (ATCC 25923, 24 h) of 18.4 µg/mL (≈ 62.5 µM). Besides, the result in the test with Candida albicans and with Escherichia coli was inactive.

Take `COc1ccc2c(=O)cc(/C=C/[S+](C)[O-])oc2c1O` (stereo not drawn): the pIC50 (in test [1]; in test [2]; in the test on A549 [3]) was below 5.00 throughout. Besides, the MIC90 against Staphylococcus aureus (ATCC 25923, 24 h) turned out to be 14 µg/mL (≈ 49.9 µM). Besides, the result in the test with Candida albicans and in the test with Escherichia coli was inactive.

For the molecule `COc1cc2oc(/C=C/[S+](C)[O-])cc(=O)c2cc1OC` (stereo not drawn), the negative logarithm of the IC50 (pIC50) in test [1] is 5.38; in test [2] it was below 5.00; in the test with A549 [3] it was below 5.00. This molecule also displayed an MIC90 against Staphylococcus aureus (ATCC 25923, 24 h) of 18.4 µg/mL (≈ 62.5 µM). In addition, the outcome in the test on Candida albicans and in the test on Escherichia coli was inactive.

With `COc1ccc2oc(/C=C/[S+](C)[O-])cc(=O)c2c1` (stereo not drawn), the figures for the pIC50 (in test [1]; in test [2]; with A549 [3]) were 5.96, 5.22 and 5.05, respectively. Besides, the MIC90 in the test with Staphylococcus aureus (ATCC 25923, 24 h) worked out at 4.1 µg/mL (≈ 15.5 µM). The outcome with Candida albicans and in the test on Escherichia coli was inactive. Also, the results for the “Ratio IC50” value in the test on DLD-1 and with A549 [4] were 5 and 8.2, respectively.

On to `COc1cc([C@@H]2c3cc4c(cc3[C@@H](O[C@@H]3O[C@@H]5CO[C@@H](C)O[C@H]5[C@H](O)[C@H]3O)[C@H]3COC(=O)[C@H]23)OCO4)cc(OC)c1O` [ETOPOSIDE], for which the pIC50 is 5.48 in test [1], below 5.00 in test [2] and 6.32 in the test with A549 [3].

Regarding `COc1ccc2c(=O)cc(/C=C/[S+](C)[O-])oc2c1` (stereo not drawn), the results for the negative-log IC50 (pIC50) (in test [1]; in test [2]; in the test on A549 [3]) were 5.74, 5.05 and 4.98, respectively. Also, in the test with Staphylococcus aureus (ATCC 25923, 24 h), the MIC90 was found to be 8.3 µg/mL (≈ 31.4 µM). Moreover, the result with Candida albicans and in the test with Escherichia coli was inactive. In addition, the entries for the “Ratio IC50” value in the test with DLD-1 and in the test with A549 [4] were 5 and 5.8, respectively.
